# High-throughput results deposited in PubChem by Sanford-Burnham Center for Chemical Genomics.
# SENP7 block = SENP7 protease inhibitors, primary screen, biochemical, luminescence, uHTS. Sentrin-specific protease 7 (Homo sapiens), Q9BQF6. recombinant SENP7, Z-RLRGG-aminoluciferin luminescence, 40 min. inhibition, % at 5 µM. 330,000 compounds, 1.5% hits. AID 434973, 2010;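 active means inhibition above about 50% at the single test dose, limit read from the data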;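 further: plate controls were DMSO with enzyme for no effect and no enzyme buffer wells for full effect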
# SENP6 block = SENP6 protease inhibitors, primary screen, biochemical, luminescence, uHTS. Sentrin-specific protease 6 (Homo sapiens), Q9GZR1. Recombinant SENP6 catalytic domain, aminoluciferin luminescence. AID 2599, 2010. 330,000 compounds, 1.8% hits. inhibition, % at 10 µM;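 active means inhibition above about 50% at the single tested dose, limit read from the data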;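 further: plate controls were DMSO wells with enzyme for no effect and DMSO wells lacking enzyme for full effect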
# Target sequence (Q9GZR1 628-1112 limits assumed): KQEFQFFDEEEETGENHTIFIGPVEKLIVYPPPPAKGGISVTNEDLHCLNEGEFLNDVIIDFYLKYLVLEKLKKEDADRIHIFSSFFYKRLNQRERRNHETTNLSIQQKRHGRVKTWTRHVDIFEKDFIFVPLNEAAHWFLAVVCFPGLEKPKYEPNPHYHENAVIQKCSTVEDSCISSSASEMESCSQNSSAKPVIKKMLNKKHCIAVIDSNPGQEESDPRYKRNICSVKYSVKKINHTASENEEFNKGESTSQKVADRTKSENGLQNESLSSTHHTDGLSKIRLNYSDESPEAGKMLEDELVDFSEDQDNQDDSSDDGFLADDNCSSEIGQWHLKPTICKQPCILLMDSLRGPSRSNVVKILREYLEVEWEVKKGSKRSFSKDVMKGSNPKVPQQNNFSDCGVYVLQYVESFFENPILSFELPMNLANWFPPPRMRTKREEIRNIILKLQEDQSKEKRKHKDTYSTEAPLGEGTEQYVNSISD
# SENP8 block-1 = SENP8 protease inhibitors, primary screen, biochemical, luminescence. Sentrin-specific protease 8 (Homo sapiens), Q96LD8. 330,000 compounds, 1.2% hits. inhibition, % at 10 µM. purified SENP8, Z-RLRGG-aminoluciferin cleavage. AID 2540, 2010; in the data active means inhibition above about 50%
# SENP1 FRET inh = human SENP1 catalytic domain inhibitors, primary screen, biochemical, FRET, uHTS. Sentrin-specific protease 1 (Homo sapiens), Q9P0U3. recombinant SENP1 catalytic domain, CyPet-SUMO1-YPet FRET cleavage. 360,000 compounds, 0.21% hits. inhibition, % at 10 µM;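 active means inhibition at least 30% at 10 µM, raw YFP signal under a set limit, fluorescence ratio 0.5 to 1.5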;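 further: 0% = enzyme with DMSO and 100% = no enzyme wells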
#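 Material – human SENP1 catalytic domain · Input – SENP1 enzyme, 20 pM final · Compound dosing – single concentration of 10 µM compound, 0.5% DMSO final · Timing – enzyme reaction for 50 min at room temperature, dark · Measured by – FRET fluorescence in CFP and YFP emission channels · Control set – no-enzyme wells low, DMSO-plus-enzyme wells high control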
# SENP8 block-2 = human SENP8 protease inhibitors, primary screen, biochemical, fluorescence, Nedd8 protein substrate, uHTS | recombinant SENP8 | inhibition, % at 20 µM | 360,000 compounds, 0.64% hits | AID 602440, 2012; in the data active means inhibition mostly above about 40%, no sharp cut-off; inactive means mostly below about 27%
# SENP8 conf = SENP8 protease inhibitors, retest, confirmation, biochemical, luminescence, single concentration | shares compounds with SENP7 block | 6,200 compounds, 40% hits | Recombinant SENP8, Z-RLRGG-aminoluciferin luminescence, 60 min | inhibition, % at 12.5 µM | AID 488912, 2010;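 active means mean inhibition across replicates above about 50%, limit read from the data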
# SENP6 conf = SENP6 protease inhibitors, confirmation, biochemical, luminescence, single concentration | shares compounds with SENP7 block | 6,200 compounds, 58% hits | inhibition, % at 12.5 µM | recombinant SENP6, Z-RLRGG-aminoluciferin luminescence | AID 488915, 2010
# SENP7 confirm = SENP7 protease inhibitors, retest, confirmation, biochemical, luminescence, single concentration. 6,200 compounds, 69% hits. recombinant SENP7, Z-RLRGG-aminoluciferin luminescence, 40 min. inhibition, % at 12.5 µM. AID 488917, 2010. shares compounds with SENP7 block
# Casp3 select = caspase-3 protease inhibitors, confirmation, selectivity assay for SENP inhibitor project, biochemical, single concentration | shares compounds with SENP7 block | 6,200 compounds, 60% hits | purified caspase-3, Z-DEVD-aminoluciferin luminescence, 60 min | AID 488918, 2010 | inhibition, % at 12.5 µM;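 active means mean inhibition above about 50%, limit read from the data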;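 further: plate controls were enzyme with DMSO for no effect and wells without caspase-3 for full effect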
# Target sequence (P42574 28-227 limits assumed): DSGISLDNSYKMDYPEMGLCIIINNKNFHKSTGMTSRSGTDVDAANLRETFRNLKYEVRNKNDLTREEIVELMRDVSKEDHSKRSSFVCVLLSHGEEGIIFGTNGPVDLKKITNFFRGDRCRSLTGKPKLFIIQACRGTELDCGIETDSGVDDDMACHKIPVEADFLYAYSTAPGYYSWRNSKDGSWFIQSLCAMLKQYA
# Luc interf = interferes with luciferase luminescence in SENP counter-screen | shares compounds with SENP7 block | AID 488919 | Pre-incubated SENP8/Z-RLRGG-aminoluciferin, luciferase luminescence interference | 6,200 compounds, 39% hits | inhibition, % at 12.5 µM;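 active means mean inhibition above about 50% when retested at one dose, limit read from the data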;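 further: plate controls were DMSO wells with completed reaction for no effect and substrate without enzyme for full effect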
# Numbers without * were called inactive; i = inactive; . = no result given. Shown are actives, neighbours in structure and some others; about 2.5% of the full set was active somewhere.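 How the source made its calls, unless noted: active means mean inhibition above about 50% in the one-dose retest (limit read from the data); inactive means the rest.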
SMILES,SENP7 block,SENP6 block,SENP8 block-1,SENP1 FRET inh,SENP8 block-2,SENP8 conf,SENP6 conf,SENP7 confirm,Casp3 select,Luc interf
C[C@]12CCC3c4ccc(OCC(=O)O)cc4CCC3C1CCC2=O (some centres undefined),6.7,-37.6,-12.4,0.5,11.4,.,.,.,.,.
COc1ccc(C(=O)Nc2nc3ccccc3s2)c(OC)c1,101.4*,97.1*,98.3*,-0.9,-170.7,87.9*,100.0*,103.0*,98.3*,33.0
COc1ccc(/C=C/c2nc3ccccc3c(=O)o2)cc1,77.8*,89.8*,84.1*,-0.2,-329.0,71.0*,71.3*,83.1*,62.8*,65.2*
Clc1ccc2nc3ccccc3cc2c1,.,.,.,-3.7,-306.2,.,.,.,.,.
COc1ccc(/C=C2\CC/C(=C\c3ccc(OC)c(OC)c3)C2=O)cc1OC,-4.2,3.5,-1.5,7.9,22.6,.,.,.,.,.
COc1ccc(NC(=O)CSc2cc(C(=O)c3nccn3C)c3ccccc3n2)cc1,9.4,12.1,-0.7,3.0,4.6,.,.,.,.,.
CC1=NN(C(N)=S)C(=O)C1N=Nc1ccc(Cl)cc1 (centres undefined),76.7*,88.5*,86.4*,3.4,32.9,-1.2,72.2*,35.1,29.8,14.4
CC(NC(=O)c1ccc2c(c1)OCO2)C(c1cccs1)N1CCN(c2ccccc2)CC1 (centres undefined),8.4,-10.1,-0.9,4.3,20.1,.,.,.,.,.
CC1CCCC(C)N1C(=O)CSc1nc(N)c(-c2ccccc2)c(=O)[nH]1 (centres undefined),86.6*,6.6,6.6,0.1,6.6,4.4,4.2,0.9,0.6,1.0
Cc1cccc(NC(=O)CN(C)C(C)C(=O)Nc2ccc(S(=O)(=O)N3CCCC3)cc2)c1C (centres undefined),-0.7,-20.0,-9.1,0.2,8.2,.,.,.,.,.
Oc1ccccc1-c1n[nH]c(-c2ccccc2O)n1,.,.,.,0.9,-84.9,.,.,.,.,.
CCc1sc(C(=O)N2CCc3ccccc32)cc1C,97.4*,95.7*,92.7*,2.0,7.5,96.2*,97.3*,102.3*,94.7*,85.7*
O=C(NN/C(=N/S(=O)(=O)c1ccc(Cl)cc1)c1ccccc1)c1cccc(Cl)c1,84.7*,86.3*,71.0*,2.4,19.6,50.7*,64.0*,87.1*,63.0*,38.5
COc1ccc2nc(NC(=O)Cc3cccs3)sc2c1,11.1,2.1,5.2,-15.5,17.2,.,.,.,.,.
O=C(c1ccc(O)cc1)c1ccc(O)cc1O,-2.2,-6.3,3.0,-1.6,16.4,.,.,.,.,.
O=C(c1ccccc1-c1nc(-c2ccc(F)cc2)no1)N1CCCC1,0.3,-6.0,11.9,0.2,13.1,.,.,.,.,.
COc1ccc(S(=O)(=O)NCCC(C)C)cc1OC,88.4*,-5.4,-8.1,-1.5,-4.3,14.2,12.8,9.0,1.8,2.8
COc1ccc(/C=C/c2nc(-c3ccccc3O)n[nH]2)cc1OC,43.0,67.1*,-3.6,1.5,-117.1,65.4*,62.9*,85.2*,19.4,48.3
Cc1nc(NC(=O)c2cccnc2Cl)sc1C,49.4,53.6*,32.1,0.1,-9.7,35.6,36.7,75.1*,79.6*,60.2*
CCOC(=O)c1sc2nc3c(cc2c1N)COC(C(C)C)C3 (centres undefined),51.4*,20.3,-2.6,-95.5,-262.1,11.9,7.9,6.5,17.9,3.4
Cn1c(=N)n(CC(=O)c2ccc(Cl)c(Cl)c2)c2ccccc21,52.4*,50.8*,36.2,3.0,9.1,36.7,27.3,19.3,19.1,22.7
CC(=O)c1sc(N/N=C\c2ccc(N(C)C)cc2)nc1C,82.5*,77.2*,31.0,-25.6,-300.8,19.5,54.1*,95.1*,47.9,16.3
O=C(O)CCN1CCN(S(=O)(=O)c2ccc3ccccc3c2)CC1,-1.1,4.3,-1.0,-0.8,13.9,.,.,.,.,.
COC(=O)c1ccc(-c2ccc(F)cc2)nc1C,52.7*,61.5*,34.7,-0.6,28.5,-12.9,28.8,77.0*,41.3,3.3
O=C(NCc1cc([N+](=O)[O-])ccc1O)c1cccc(NS(=O)(=O)c2ccccc2)c1,-0.6,-17.9,-5.0,3.8,13.6,.,.,.,.,.
SMILES,SENP7 block,SENP6 block,SENP8 block-1,SENP1 FRET inh,SENP8 block-2,SENP8 conf,SENP6 conf,SENP7 confirm,Casp3 select,Luc interf
NC(=O)c1nsc(C(=O)N(CC(=O)NCc2ccccc2)c2ccc(F)cc2)c1N,-7.4,-19.7,-2.7,-11.4,-297.3,.,.,.,.,.
Cc1ccc2nc(/C(C#N)=C/c3ccc(O)c(O)c3)[nH]c2c1,7.9,65.1*,17.0,-36.9,-162.6,54.2*,48.2,71.7*,29.6,8.7
O=C(O)c1cccc(-n2nc(-c3ccc(Cl)c([N+](=O)[O-])c3)c3ccccc3c2=O)c1,0.6,18.0,5.6,-1.4,15.4,.,.,.,.,.
O=C1NC(=O)/C(=C\c2ccc(Br)o2)S1,2.2,55.0*,35.9,3.7,-31.6,56.0*,51.1*,61.9*,52.1*,45.5
CCCCNc1c(-c2ccc(SC3CCCCC3)cc2)nc2ccccn12,30.4,83.0*,63.1*,-27.8,i,-22.1,6.8,12.6,17.1,3.0
COc1ccc(/C(N)=N/OC(=O)Cc2cccs2)cc1OC,-0.8,-0.9,-9.5,-1.4,10.6,.,.,.,.,.
CC1=C(Nc2ccc(C(=O)O)cc2)C(=O)c2ccccc2C1=O,-1.3,15.7,1.7,-0.5,27.3,.,.,.,.,.
O=c1c2c(nc3cc(-c4ccc(F)cc4)[nH]n13)CCCC2,54.5*,54.1*,38.2,-0.7,-71.0,-2.1,8.0,22.3,36.6,4.7
CC(C)Cn1c(N)c(C(=O)NCC2CCCO2)c2nc3ccccc3nc21 (centres undefined),-1.6,76.3*,76.5*,-19.8,-454.8,5.0,15.8,6.3,-2.5,-2.8
COc1ccc(-c2cc(=O)c3cc(OC)ccc3[nH]2)cc1,81.2*,84.2*,74.1*,-1.1,i,16.9,77.9*,96.5*,93.4*,-5.1
Cc1ccc(NC(=O)C2CCN(S(=O)(=O)c3ccc4c(c3)CCCC(=O)N4)CC2)c(Br)c1,7.9,4.9,0.8,1.1,7.7,.,.,.,.,.
O=c1[nH]c(=S)[nH]c2c1C(c1ccc(Cl)cc1)OC(CCc1ccccc1)C2 (centres undefined),.,.,.,-1.4,6.8,.,.,.,.,.
